Experimental data taken from ChEMBL document CHEMBL5360580 (Eur J Med Chem, 2023).
Calls of active or inactive are those of the source. The calls are words filed in the database; no cut-off is given here.

Legend:
[1] = tested on: SARS-CoV-2; experiment: Antiviral activity against SARS-CoV-2 infected in African green monkey Vero E6 cells assessed as inhibition of viral replication at 1 uM incubated for 24 hrs by IFA assay relative to control; format: functional; conditions: Severe acute respiratory syndrome coronavirus 2, Vero C1008
[2] = Selectivity index, ratio of CC50 for cytotoxicity against African green monkey Vero E6 to EC50 for antiviral activity against SARS-CoV-2 infected in African green monkey Vero E6 cells; format: toxicity, cell-based, Vero C1008; conditions: read-out: Ratio CC50/EC50
[3] = tested on: SARS-CoV-2; experiment: Antiviral activity against SARS-CoV-2 infected in African green monkey Vero E6 cells assessed as inhibition of viral replication incubated for 24 hrs by IFA assay; format: functional, organism-based; conditions: Severe acute respiratory syndrome coronavirus 2, Vero C1008, 24 h
[4] = tested on: Vero C1008; experiment: Cytotoxicity against African green monkey Vero E6 cells assessed as reduction in cell viability measured after 48 hrs by CCK-8 assay; format: toxicity, cell-based; conditions: chlorocebus sabaeus, vero c1008, 48 h
[5] = AUClast in ICR mouse at 30 mg/kg, po measured upto 24 hrs by LC-MS/MS analysis; format: ADME, organism-based; set-up: dose 30 mg/kg, time < 24 hrs, route po; conditions: in vivo
Outline: (§1)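 Male-unspecified ICR (CD-1) mice, N = 3 per group, were fasted 12 h. Compound in DMSO/0.5% HMPC (5/95, v/v) was given orally at 30 mg/kg or intravenously at 2.5 mg/kg. Femoral-vein blood was drawn at 0.25, 0.5, 1, 2, 4, 8 and 24 h, and serum analyte levels were measured by LC-MS/MS.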

[6] = Cmax in ICR mouse at 30 mg/kg, po measured upto 24 hrs by LC-MS/MS analysis; format: ADME, organism-based; set-up: dose 30 mg/kg, time < 24 hrs, route po; conditions: in vivo; outline: as §1
[7] = Observed AUC (0 to infinity) in ICR mouse at 30 mg/kg, po measured upto 24 hrs by LC-MS/MS analysis; format: ADME, organism-based; set-up: dose 30 mg/kg, time < 24 hrs, route po; conditions: in vivo; outline: as §1
[8] = Observed MRT (0 to infinity) in ICR mouse at 30 mg/kg, po measured upto 24 hrs by LC-MS/MS analysis; format: ADME, organism-based; conditions: in vivo; outline: as §1
[9] = Half life in ICR mouse at 30 mg/kg, po measured upto 24 hrs by LC-MS/MS analysis; format: ADME, organism-based; conditions: in vivo; outline: as §1
[10] = Observed AUC (0 to infinity) in ICR mouse at 2.5 mg/kg, iv measured upto 24 hrs by LC-MS/MS analysis; format: ADME, organism-based; set-up: dose 2.5 mg/kg, time < 24 hrs, route iv; conditions: in vivo; outline: as §1
[11] = Cmax in ICR mouse at 2.5 mg/kg, iv measured upto 24 hrs by LC-MS/MS analysis; format: ADME, organism-based; set-up: dose 2.5 mg/kg, time < 24 hrs, route iv; conditions: in vivo; outline: as §1
[12] = Half life in ICR mouse at 2.5 mg/kg, iv measured upto 24 hrs by LC-MS/MS analysis; format: ADME, organism-based; conditions: in vivo; outline: as §1
[13] = AUClast in ICR mouse at 2.5 mg/kg, iv measured upto 24 hrs by LC-MS/MS analysis; format: ADME, organism-based; set-up: dose 2.5 mg/kg, time < 24 hrs, route iv; conditions: in vivo; outline: as §1
[14] = Observed MRT (0 to infinity) in ICR mouse at 2.5 mg/kg, iv measured upto 24 hrs by LC-MS/MS analysis; format: ADME, organism-based; conditions: in vivo; outline: as §1
[15] = tested on: Vero C1008; experiment: Downregulation of BECN1 level in African green monkey Vero E6 cells at 10 uM measured after 16 hrs by Western blotting analysis; format: functional, cell-based; conditions: Chlorocebus sabaeus
Outline: (§2)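 Vero-E6 cells in DMEM with 10% FBS were cultured overnight at 37 °C, 5% CO2, then treated with a concentration series for 16 h. Lysates were made in RIPA on ice and equalised for protein by BCA. Blots were probed for SKP2 or Beclin-1 plus β-actin and detected by ECL. The band-intensity ratio to β-actin was normalised to DMSO control.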

[16] = tested on: Vero C1008; experiment: Downregulation of SKP2 level in African green monkey Vero E6 cells at 0.3 to 10 uM measured after 16 hrs by Western blotting analysis; format: functional, cell-based; conditions: Chlorocebus sabaeus, dose 0.3-10 µM; outline: as §2
[17] = tested on: SARS-CoV-2; experiment: Antiviral activity against SARS-CoV-2 infected in African green monkey Vero E6 cells assessed as inhibition of viral replication at 2.5 uM incubated for 24 hrs by IFA assay relative to control; format: functional; conditions: Severe acute respiratory syndrome coronavirus 2, Vero C1008
[18] = tested on: Vero C1008; experiment: Downregulation of BECN1 level in African green monkey Vero E6 cells at 1 to 3 uM measured after 16 hrs by Western blotting analysis; format: functional, cell-based; conditions: Chlorocebus sabaeus, dose 1-3 µM; outline: as §2
[19] = Aqueous solubility of compound at 0.5 mg/mL in presence of acetonitrile by HPLC analysis; format: physicochemical; conditions: buffer
Outline: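 Compound was suspended in water, vortexed vigorously and filtered through a 0.22 μm membrane. The filtrate was diluted 2-fold with 80% acetonitrile and analysed by reversed-phase amide HPLC. Concentration was read against a standard curve prepared from a 0.5 mg/mL solution in 80% acetonitrile. Single determination.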

[20] = Oral bioavailability in ICR mouse at 30 mg/kg measured upto 24 hrs by LC-MS/MS analysis; format: ADME, organism-based; conditions: in vivo; outline: as §1
[21] = Subacute toxicity in ICR mouse assessed as change in body weight at 50 to 200 mg/kg, po qd administered for 10 days; format: organism-based; conditions: in vivo, 240 h, dose 50-200 mg/kg, time 10 day
Outline: (§3)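 Male ICR mice (18–20 g), ten per group, received oral doses once daily for ten days, with a control group alongside. Body weight, food intake and behaviour were observed daily. Animals were fasted before dissection, and heart, liver, spleen, lung, kidney and administration site were collected for organ weight and histology.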

[22] = Subacute toxicity in ICR mouse assessed as mortality at 50 to 200 mg/kg, po qd administered for 10 days; format: organism-based; conditions: in vivo, 240 h, dose 50-200 mg/kg, time 10 day; outline: as §3
[23] = Subacute toxicity in ICR mouse assessed as change in spleen histology at 50 to 200 mg/kg, po qd administered for 10 days; format: organism-based; conditions: in vivo, 240 h, dose 50-200 mg/kg, time 10 day; outline: as §3
[24] = Subacute toxicity in ICR mouse assessed as change in kidney histology at 50 to 200 mg/kg, po qd administered for 10 days; format: organism-based; conditions: in vivo, 240 h, dose 50-200 mg/kg, time 10 day; outline: as §3
[25] = Subacute toxicity in ICR mouse assessed as change in organ weight at 50 to 200 mg/kg, po qd administered for 10 days; format: organism-based; conditions: in vivo, 240 h, dose 50-200 mg/kg, time 10 day; outline: as §3
[26] = Subacute toxicity in ICR mouse assessed as change in heart histology at 50 to 200 mg/kg, po qd administered for 10 days; format: organism-based; conditions: in vivo, 240 h, dose 50-200 mg/kg, time 10 day; outline: as §3
[27] = Subacute toxicity in ICR mouse assessed as change in liver histology at 50 to 200 mg/kg, po qd administered for 10 days; format: organism-based; conditions: in vivo, 240 h, dose 50-200 mg/kg, time 10 day; outline: as §3
[28] = Subacute toxicity in ICR mouse assessed as change in lung histology at 50 to 200 mg/kg, po qd administered for 10 days; format: organism-based; conditions: in vivo, 240 h, dose 50-200 mg/kg, time 10 day; outline: as §3

Nc1ccc(NC(=O)c2cc(Cl)ccc2O)c(Cl)c1
inhibition at 1 µM [1]: < 10%

O=C(Nc1ccc(C(F)(F)F)c(Cl)c1)c1cc(Cl)c(F)cc1O
selectivity ratio [2]: 1.69 | EC50 [3]: 2.67 µM | CC50 [4]: 4.52 µM | inhibition at 1 µM [1]: 95%

O=C(Nc1ccc(C(F)(F)F)cc1)c1ccccc1O
inhibition at 1 µM [1]: < 10%

O=C(Nc1ccc(C(F)(F)F)cc1)c1cc(Cl)c(F)cc1O
AUClast [5]: 1563 ng·h/mL | Cmax [6]: 452 ng/mL | AUC [7]: 1573 ng·h/mL | selectivity ratio [2]: 3.73 | EC50 [3]: 1 µM | MRT [8]: 5.45 h | CC50 [4]: 3.73 µM | t1/2 [9]: 3.1 h | inhibition at 1 µM [1]: 95%

C[C@H](N)C(=O)Oc1cc(F)c(Cl)cc1C(=O)Nc1ccc(OC(F)(F)F)cc1.Cl
AUC(0-inf) ([10]; ICR): 6700 ng·h/mL | Cmax [11]: 3360 ng/mL | half-life ([12]; ICR): 2.92 h | AUC(0-t) at 24 h ([13]; ICR): 6670 ng·h/mL | MRT inf ([14]; ICR): 5.02 h

O=C(Nc1ccc(C(F)(F)F)cc1)c1cc(Cl)ccc1O
EC50 [3]: 1.31 µM | inhibition at 1 µM [1]: 95%

O=C(Nc1ccc(C(F)(F)F)cc1)c1cc(Cl)cnc1O
inhibition at 1 µM [1]: 50%

Oc1ccc(Cl)cc1-c1nnc(-c2ccc(C(F)(F)F)cc2)[nH]1
inhibition at 1 µM [1]: < 10%

O=C(NCc1ccc(C(F)(F)F)cc1)c1cc(Cl)ccc1O
inhibition at 1 µM [1]: 55%

Oc1ccc(Cl)cc1-c1nnc(-c2ccc(C(F)(F)F)cc2)o1
inhibition at 1 µM [1]: < 10%

N#Cc1ccc(Cl)cc1C(=O)Nc1ccc(C(F)(F)F)cc1
inhibition at 1 µM [1]: < 10%

O=C(Nc1ccc(C(F)(F)F)cc1)c1cc(Cl)cc([N+](=O)[O-])c1O
inhibition at 1 µM [1]: 50%

O=C(Nc1ccc([N+](=O)[O-])cc1Cl)c1cc(Cl)ccc1O [NICLOSAMIDE]
AUClast [5]: 478 ng·h/mL | Cmax [6]: 428 ng/mL | AUC [7]: 522 ng·h/mL | MRT [8]: 2.81 h | Activity [15]: Active | Activity [16]: Active | inhibition at 2.5 µM [17]: 39% | CC50 [4]: 1.96 µM | t1/2 [9]: 1.99 h | Activity [18]: Active | solubility [19]: 0.16 µg/mL

O=C(Nc1ccc(OC(F)(F)F)cc1)c1cc(Cl)c(F)cc1O
AUC ([10]; 24 h): 3678 ng·h/mL | AUClast [5]: 5547 ng·h/mL | Cmax [6]: 2376 ng/mL | AUC [7]: 5579 ng·h/mL | bioavailability [20]: 12.7% | selectivity ratio [2]: 4.73 | t1/2 ([12]; iv, 2.5 mg/kg, 24 h): 4.6 h | EC50 [3]: 1 µM | Activity [21]: Non-Toxic | Activity [22]: Non-Toxic | Activity [23]: Non-Toxic | MRT [8]: 4.41 h | Activity [15]: Active | AUClast ([13]; 24 h): 3646 ng·h/mL | Activity [16]: Active | Activity [24]: Non-Toxic | CC50 [4]: 4.73 µM | t1/2 [9]: 3.33 h | Activity [25]: Non-Toxic | Activity [18]: Active | inhibition at 1 µM [1]: 91% | Activity [26]: Non-Toxic | solubility [19]: 0.1 µg/mL | Activity [27]: Non-Toxic | MRT ([14]; iv, 2.5 mg/kg, 24 h): 1.94 h | Activity [28]: Non-Toxic
